Experimental findings from ChEMBL document CHEMBL3603837, “Indole Glucocorticoid Receptor Antagonists Active in a Model of Dyslipidemia Act via a Unique Association with an Agonist Binding Site” (J Med Chem, 2015) are described below.

The term pKi denotes the negative decadic logarithm of the Ki, by convention in mol/L. A low value points to a large Ki. Usually pIC50 stands for −log10 of the IC50, conventionally taken in molar units.

The target in test [1] is T1, Glucocorticoid receptor (Homo sapiens, UniProt P04150).
T1 sequence (P04150 whole entry): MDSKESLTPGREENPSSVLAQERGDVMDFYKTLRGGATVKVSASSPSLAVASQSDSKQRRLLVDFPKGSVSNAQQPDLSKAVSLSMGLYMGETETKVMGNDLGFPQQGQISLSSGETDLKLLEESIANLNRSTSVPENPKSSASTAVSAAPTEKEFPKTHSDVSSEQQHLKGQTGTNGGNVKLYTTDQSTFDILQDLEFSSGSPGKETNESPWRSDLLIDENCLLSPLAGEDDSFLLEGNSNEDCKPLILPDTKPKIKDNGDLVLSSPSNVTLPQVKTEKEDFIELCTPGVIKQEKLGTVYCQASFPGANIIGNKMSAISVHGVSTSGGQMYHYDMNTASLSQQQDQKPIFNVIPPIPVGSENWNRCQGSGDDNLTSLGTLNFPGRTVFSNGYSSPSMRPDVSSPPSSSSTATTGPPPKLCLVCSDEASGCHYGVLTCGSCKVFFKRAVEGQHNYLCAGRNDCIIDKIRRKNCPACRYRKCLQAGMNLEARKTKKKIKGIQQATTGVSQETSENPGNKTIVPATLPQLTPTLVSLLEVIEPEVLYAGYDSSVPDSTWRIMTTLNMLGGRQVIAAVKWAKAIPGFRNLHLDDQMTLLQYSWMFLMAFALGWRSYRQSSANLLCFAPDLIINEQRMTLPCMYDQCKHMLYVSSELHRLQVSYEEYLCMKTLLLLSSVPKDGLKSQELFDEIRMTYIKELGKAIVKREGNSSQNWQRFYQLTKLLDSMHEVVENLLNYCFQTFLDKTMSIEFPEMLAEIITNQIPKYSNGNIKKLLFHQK
In words: Displacement of [3H]-dexamethasone from human glucocorticoid receptor expressed in HEK293 cells by scintillation counting based radioligand competition binding assay. The test is classed as cell-based. (In general: Displacement assays read how much labelled ligand stays bound in the presence of the test substance.)

For a further test, the target named is T2, Androgen receptor (Homo sapiens, UniProt P10275).
T2 sequence (P10275 whole entry): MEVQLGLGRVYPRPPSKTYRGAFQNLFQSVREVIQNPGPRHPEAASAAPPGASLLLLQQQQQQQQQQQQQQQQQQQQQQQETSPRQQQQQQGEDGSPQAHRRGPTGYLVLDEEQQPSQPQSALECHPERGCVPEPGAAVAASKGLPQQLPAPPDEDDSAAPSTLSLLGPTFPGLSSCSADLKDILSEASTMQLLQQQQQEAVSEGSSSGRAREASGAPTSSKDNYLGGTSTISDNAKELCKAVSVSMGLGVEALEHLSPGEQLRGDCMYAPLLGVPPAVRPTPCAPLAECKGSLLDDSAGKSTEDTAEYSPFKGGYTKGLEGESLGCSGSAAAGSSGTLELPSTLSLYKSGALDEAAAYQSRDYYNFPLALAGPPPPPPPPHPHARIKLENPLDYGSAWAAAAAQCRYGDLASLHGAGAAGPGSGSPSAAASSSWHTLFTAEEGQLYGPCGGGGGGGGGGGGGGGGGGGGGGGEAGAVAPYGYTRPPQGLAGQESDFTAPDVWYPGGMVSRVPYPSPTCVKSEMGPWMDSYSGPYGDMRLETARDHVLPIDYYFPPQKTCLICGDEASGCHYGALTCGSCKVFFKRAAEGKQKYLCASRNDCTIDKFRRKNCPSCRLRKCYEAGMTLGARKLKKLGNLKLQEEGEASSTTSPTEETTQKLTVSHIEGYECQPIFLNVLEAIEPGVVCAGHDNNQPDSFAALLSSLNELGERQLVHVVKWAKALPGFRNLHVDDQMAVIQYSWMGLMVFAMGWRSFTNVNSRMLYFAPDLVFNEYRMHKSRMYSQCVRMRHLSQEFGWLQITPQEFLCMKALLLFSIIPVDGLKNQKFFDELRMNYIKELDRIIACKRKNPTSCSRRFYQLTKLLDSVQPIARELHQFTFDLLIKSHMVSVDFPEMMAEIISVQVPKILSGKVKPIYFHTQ
In words: biochemical.

Test [2] deals with T1, Glucocorticoid receptor. In words: Antagonist activity against glucocorticoid receptor (unknown origin) expressed in HEK293 cells by GRE-dependent luciferase reporter gene assay. The class given is cell-based.
Test [3] deals with T3, Glucocorticoid receptor (Rattus norvegicus, UniProt P06536).
T3 sequence (P06536 whole entry): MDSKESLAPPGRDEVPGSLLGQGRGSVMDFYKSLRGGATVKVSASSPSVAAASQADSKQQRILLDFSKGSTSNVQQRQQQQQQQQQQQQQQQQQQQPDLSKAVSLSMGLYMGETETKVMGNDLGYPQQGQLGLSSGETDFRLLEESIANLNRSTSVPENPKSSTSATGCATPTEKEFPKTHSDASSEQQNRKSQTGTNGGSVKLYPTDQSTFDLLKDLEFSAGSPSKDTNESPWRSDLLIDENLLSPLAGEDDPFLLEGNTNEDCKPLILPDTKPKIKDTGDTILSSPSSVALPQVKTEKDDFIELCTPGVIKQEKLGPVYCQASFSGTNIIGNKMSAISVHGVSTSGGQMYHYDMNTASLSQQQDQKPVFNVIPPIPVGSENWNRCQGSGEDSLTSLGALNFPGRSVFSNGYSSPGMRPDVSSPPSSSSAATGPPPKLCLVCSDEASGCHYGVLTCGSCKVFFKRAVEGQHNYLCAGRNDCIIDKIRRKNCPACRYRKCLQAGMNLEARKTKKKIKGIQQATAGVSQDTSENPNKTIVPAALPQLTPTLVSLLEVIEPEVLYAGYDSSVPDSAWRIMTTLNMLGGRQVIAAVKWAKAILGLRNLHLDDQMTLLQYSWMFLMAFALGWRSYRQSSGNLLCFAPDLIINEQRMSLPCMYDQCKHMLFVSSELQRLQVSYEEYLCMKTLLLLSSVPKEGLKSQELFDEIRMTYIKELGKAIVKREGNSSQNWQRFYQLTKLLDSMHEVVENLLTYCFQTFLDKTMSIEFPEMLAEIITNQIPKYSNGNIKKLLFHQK
In words: Antagonist activity against glucocorticoid receptor in rat H4-IIE cells assessed as inhibition of dexamethasone-induced receptor transactivation pre-incubated for 1 hr before dexamethasone addition and measured 24 hrs post dexamethasone stimulation by tyrosine aminotransferase enzyme assay. The test is classed as cell-based.

Test [4] has as its target T4, Glucocorticoid receptor (Homo sapiens) (UniProt P04150).
T4 sequence (whole entry): T1 sequence (P04150 whole entry)
In words: Agonist activity at glucocorticoid receptor (unknown origin) expressed in HEK293 cells by GRE-dependent luciferase reporter gene assay. The class given is cell-based. (In general: A reporter such as luciferase makes a cellular process visible.)

Test [5] deals with T5, Glucocorticoid receptor (Rattus norvegicus) (UniProt P06536).
T5 sequence (whole entry): T3 sequence (P06536 whole entry)
In words: Agonist activity at glucocorticoid receptor in rat H4-IIE cells assessed as receptor transactivation incubated for 24 hrs by tyrosine aminotransferase enzyme assay. The test is classed as cell-based. In short, it runs like this:
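Rat hepatoma H4IIEC3 cells grown in DMEM with 10% FBS, plated at 100000 cells/well overnight at 37 °C, 5% CO2, then switched to DMEM/F12 with 5% CS-FBS for 24 h. Test compounds at about 0.09 nM–25 μM for 24 h. Lysates given TAT substrate (4.74 mM L-tyrosine, 13.3 mM α-ketoglutarate, pH 7.6) for 2 h at 37 °C, then KOH. A340 read against a standard curve; EC50 from four-parameter logistic fit.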

pIC50, pKi: −log10 of the molar value. The source made the active and inactive calls. The rule behind the calls is not given here.

With `COc1cc(F)ccc1-c1c(CN(C)Cc2ccccc2)[nH]c2c(NS(C)(=O)=O)cc(C(C)C)cc12`, the pKi at Glucocorticoid receptor [1] is 8.91; at Androgen receptor, 6.63. In addition, the pIC50 against Glucocorticoid receptor [2] is 8.56; on Glucocorticoid receptor [3], 7.97. For the same compound, the result in test [4] and in test [5] was inactive.

For the compound `COc1cc(F)ccc1-c1c(CN(C)Cc2ccccc2)[nH]c2c(N)cc(F)cc12`, on Androgen receptor, the pKi is 5.38.

On to `COc1cc(F)ccc1-c1c(C)[nH]c2c(NS(C)(=O)=O)cc(F)cc12`, for which the pKi on Glucocorticoid receptor [1] was 8.88; on Androgen receptor, 5.95. Further, the figures for the pIC50 on Glucocorticoid receptor [2] and on Glucocorticoid receptor [3] were 7.66 and 7.20, respectively. The outcome in test [4] and in test [5] was inactive.

For the compound `COc1ccc(F)cc1-c1c(-c2ccccc2)[nH]c2c(NS(C)(=O)=O)cccc12`, the negative-log Ki (pKi) at Glucocorticoid receptor [1] was 7.27; on Androgen receptor it was 6.04.

With `COc1cc(NS(C)(=O)=O)c2[nH]c(C)c(-c3cc(F)ccc3OC)c2c1`, the values for the pKi at Glucocorticoid receptor [1] and at Androgen receptor were 6.94 and 5.95, respectively.

Turning to `CS(=O)(=O)Nc1cccc2c(-c3ccc(F)cc3)c[nH]c12`, the pKi is 7.02 on Glucocorticoid receptor [1] and 6.30 at Androgen receptor.

With `CS(=O)(=O)Nc1cccc2c(-c3cccc(Cl)c3)c[nH]c12`, the pKi was 8.30 on Glucocorticoid receptor [1] and 7.04 on Androgen receptor. The pIC50 at Glucocorticoid receptor [2] is 6.74; at Glucocorticoid receptor [3] it was 7.12.

`COc1cc(F)ccc1-c1c(CN(C)Cc2ccccc2)[nH]c2c(NS(C)(=O)=O)cc(C(C)(C)C)cc12` gave a pKi at Androgen receptor of 6.64. For the same compound, the pIC50 on Glucocorticoid receptor [3] was 7.84. Moreover, in test [5], the outcome was inactive.

Turning to `COc1ccccc1-c1c[nH]c2c(NS(C)(=O)=O)cccc12`, the pKi on Glucocorticoid receptor [1] was 8.51; at Androgen receptor it was 6.40. Moreover, the pIC50 on Glucocorticoid receptor [2] was 6.63; at Glucocorticoid receptor [3], 5.93.

As for `COc1cc(NS(C)(=O)=O)c2[nH]c(C)c(-c3ccccc3)c2c1`, the pKi at Glucocorticoid receptor [1] was 7.40; on Androgen receptor, 5.39.

Take `COc1ccc(Cl)cc1-c1c[nH]c2c(NS(C)(=O)=O)cccc12`: the negative logarithm of the Ki (pKi) at Glucocorticoid receptor [1] was 8.26; at Androgen receptor, 6.16. Further, the pIC50 was 6.84 on Glucocorticoid receptor [2] and 5.90 on Glucocorticoid receptor [3]. For the same compound, the outcome in test [4] and in test [5] was inactive.

`COc1cc(F)ccc1-c1c(Cc2ccccc2)[nH]c2c(NS(C)(=O)=O)cc(C(C)C)cc12`: the results for the pKi at Glucocorticoid receptor [1] and at Androgen receptor were 9.27 and 6.16, respectively. In addition, the figures for the pIC50 at Glucocorticoid receptor [2] and at Glucocorticoid receptor [3] were 8.12 and 6.53, respectively. The outcome in test [4] and in test [5] was inactive.

For the compound `CS(=O)(=O)Nc1cccc2cc[nH]c12`, the pKi was 7.30 at Glucocorticoid receptor [1] and 6.45 on Androgen receptor.
